Assay outcomes as filed in PubChem BioAssay.
Most compounds without a hit are left out; they make up all but 1.8% or so of the library.
NPY-Y2 PAM-ag: NPY-Y2 potentiators or agonists, primary screen, cell-based; AID 1359, 2008; Neuropeptide Y receptor type 2 (Homo sapiens), P49146; cells expressing NPY-Y2, potentiator/agonist read-out; hit rate 0.45% among 220,000; activation, % at 3.6 µM; in the data active = activation above about 27%;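 also: cells stimulated with NPY near EC25 plus isoproterenol at EC100; 0% = vehicle plus submaximal agonist and 100% = vehicle plus saturating agonist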
Target sequence (P49146 whole entry, looked up): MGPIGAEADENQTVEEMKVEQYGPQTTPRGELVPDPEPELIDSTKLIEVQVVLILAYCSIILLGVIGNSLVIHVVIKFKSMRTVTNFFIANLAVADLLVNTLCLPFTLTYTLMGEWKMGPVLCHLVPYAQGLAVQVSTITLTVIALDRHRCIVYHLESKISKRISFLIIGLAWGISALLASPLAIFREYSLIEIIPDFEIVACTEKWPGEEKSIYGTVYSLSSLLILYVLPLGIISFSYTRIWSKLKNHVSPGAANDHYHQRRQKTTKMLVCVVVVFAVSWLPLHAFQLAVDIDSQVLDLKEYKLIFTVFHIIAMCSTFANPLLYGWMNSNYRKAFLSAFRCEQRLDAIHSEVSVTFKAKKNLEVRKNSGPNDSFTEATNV
NPY1 pot ag: NPY-Y1 receptor potentiators or agonists, primary screen, cell-based; Neuropeptide Y receptor type 1 (Homo sapiens), P25929; NPY-Y1 expressing cells, potentiator/agonist activation; activation, % at 3.6 µM; hit rate 0.37% among 220,000; AID 1304, 2008; in the data active = activation above about 33%, passing the limit was not always enough;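 also: cells stimulated with NPY at EC10 then isoproterenol at EC100; 0% = low agonist plus stimulus and 100% = saturating agonist plus stimulus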
NPY-Y1 antag: NPY-Y1 receptor antagonists, primary screen, cell-based; hit rate 1% among 200,000; Neuropeptide Y receptor type 1 (Homo sapiens), P25929; HEK293-CNG Y1 cells, membrane potential fluorescence; NPY at EC95, then isoproterenol; inhibition, % at 3.6 µM;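 active = inhibition above the campaign mean inhibition of all tested compounds plus 3 SD, cut at about 20% in these data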;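 also: 0% = DMSO wells given NPY plus isoproterenol and 100% = isoproterenol alone without NPY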
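Assay system: HEK293 Y1/CNG channel cell line; Doses: single compound dose of 3.6 µM, 0.4% DMSO; Timing: dye 3 h, compound 60 min room temperature, stimulation 45 min; Technique: Membrane-potential fluorescent dye readout; Measure: % inhibition of NPY effect.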
NPY-Y2 antag: NPY-Y2 receptor antagonists, primary screen, cell-based | NPY-Y2 expressing cells, antagonist mode | inhibition, % at 2.7 µM | hit rate 0.99% among 140,000; in the data active = inhibition above about 17%;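 also: 0% = vehicle with agonist challenge and 100% = reference antagonist with challenge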
NPY-Y1 confirm: NPY-Y1 potentiators or agonists, confirmation, cell-based. shares compounds with NPY1 pot ag. cell-based NPY-Y1 potentiator/agonist assay. activation, % at 3.6 µM. hit rate 20% among 280. AID 1546, 2009; in the data active = activation above about 45%;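 also: cells challenged with NPY at its EC10 plus isoproterenol stimulus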
NPY-Y2 counter: NPY-Y2 potentiators or agonists, counter-screen for NPY-Y1 potentiator project, cell-based, fluorescence; shares compounds with NPY1 pot ag; HEK293-CNG cells, membrane-potential fluorescence (FLIPR), 1536-well; activation, % at 3.6 µM; hit rate 20% among 280; AID 1649, 2009; in the data active = activation above about 33%
NPY-Y1 agonist: NPY-Y1 direct agonists without NPY, confirmation, counter-screen for NPY-Y1 potentiator project, cell-based, fluorescence. shares compounds with NPY1 pot ag. HEK293 Y1-CNGC, membrane potential fluorescence, agonist mode. activation, % at 3.6 µM. hit rate 50% among 280. AID 1697, 2009;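 active = percent activation above the mean of DMSO-only control wells plus 3 SD of those wells, cut at about 18% in these data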;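 also: cells challenged with isoproterenol plus Ro 20-1724 with no NPY in test wells; Y1 agonism lowers isoproterenol-driven cAMP and reduces probe fluorescence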
NPY-Y2 agonist: NPY-Y2 direct agonists without NPY, counter-screen for NPY-Y1 potentiator project, cell-based, fluorescence | shares compounds with NPY1 pot ag | HEK293 Y2-CNGC, membrane potential fluorescence, agonist mode | activation, % at 3.6 µM | hit rate 67% among 280;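 active = activation above the solvent-only control wells' mean plus 3 SD, cut at about 11% in these data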;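 also: 0% = DMSO with isoproterenol and 100% = 40 nM NPY maximal response; agonism lowers cAMP so well fluorescence drops in active wells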
CNGC counter: CNGC cAMP sensor activity inhibitors, counter-screen for NPY-Y1 potentiator/agonist project, cell-based, HEK293-CNG parental, membrane potential fluorescence, Y1 set | hit rate 42% among 280 | shares compounds with NPY1 pot ag | inhibition, % at 3.6 µM | isoproterenol cAMP;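 active = inhibition above the mean of stimulated solvent-only control wells plus 3 SD, cut at about 22% in these data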;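 also: 0% = isoproterenol-stimulated DMSO wells and 100% = unstimulated DMSO wells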
Numbers without * were called inactive; . = not tested or not shown.

SMILES	NPY-Y2 PAM-ag	NPY1 pot ag	NPY-Y1 antag	NPY-Y2 antag	NPY-Y1 confirm	NPY-Y2 counter	NPY-Y1 agonist	NPY-Y2 agonist	CNGC counter
CC(C)(C)Nc1nc(Cl)nc(N(C#N)CN2C(=O)c3ccccc3S2(=O)=O)n1	9	65*	-2	.	46*	28	39*	29*	22*
NS(=O)(=O)c1cc(C(=O)NCCc2ccccn2)ccc1Cl	-2	96*	.	.	6	-1	-5	-4	3
C(=C\c1ccccc1)/CSc1nnc(-c2ccncc2)n1Cc1ccco1	6	-20	-1	1	.	.	.	.	.
CCC(C)C1C(C#N)=C(N)Oc2n[nH]c(-c3ccccc3)c21 (configuration not stated)	24	40*	-3	3	27	17	27*	23*	17
Cc1noc(C)c1COc1ccc(C(=O)OCc2nnc(-c3ccc(Cl)cc3)o2)cc1	-21	-18	5	3	.	.	.	.	.
Cc1cccc(C)c1Nc1c(-c2ccccn2)nc2ccccn12	27	46*	-7	.	48*	34*	39*	41*	31*
Cc1ccc(OCCNC(=O)/C=C/c2ccccc2)cc1C	-14	-44	10	13	.	.	.	.	.
Cc1ccc(C)c(Nc2ncnc(N)c2[N+](=O)[O-])c1	13	15	-2	1	.	.	.	.	.
CC1CC(C)CN(CCCNC(=O)c2cc3c(=O)[nH]c4ccccc4c3n2C)C1 (configuration not stated)	21	41*	-5	.	20	20	26*	19*	9
C=CCn1c(SCC(=O)Nc2sccc2C(N)=O)nc2ccc(Cl)cc2c1=O	13	38*	-5	-2	23	18	2	19*	9
C=CC(=O)N1c2ccccc2Sc2ccc(NC(=O)OCC)cc21	20	42*	-3	3	24	17	20*	13*	15
O=C(c1cc2c(s1)-c1ccccc1OC2)N1CCN(c2ccccc2)CC1	-16	-26	11	11	.	.	.	.	.
COc1cccc2cc(C(=O)OCC(=O)NCc3ccc4c(c3)OCO4)c(=O)oc12	0	1	.	.	.	.	.	.	.
CCOC(=O)C1CCN(c2ncnc3c2[nH]c2cccc(OC)c23)CC1	-2	-20	-2	0	.	.	.	.	.
COc1ccc(C)cc1NC(=O)C1CCN(C(=O)Cc2ccccc2)CC1	-2	-1	3	.	.	.	.	.	.
CCCN1C(=O)/C(=C/c2ccc(OCC(=O)OCC)cc2)NC1=S	22	78*	-7	.	122*	101*	110*	105*	100*
COc1cccc(NC(=O)c2ccc(NCCCN3CC(C)CC(C)C3)c([N+](=O)[O-])c2)c1 (configuration not stated)	16	38*	-1	.	43	26	16	14*	31*
COC(=O)c1ccc(NC(=O)CN2CCN(c3ccccc3C)CC2)cc1	10	54*	13	10	-37	-26	-22	-4	-27
O=C(Nc1ccc(Cl)cc1Cl)NC1CCN(S(=O)(=O)c2ccc(F)cc2)CC1	6	48*	.	.	42	30	18*	13*	14
COc1ccc(C2SCC(=O)N2CC23CC4CC(CC(C4)C2)C3)cc1 (configuration not stated)	-11	2	6	1	.	.	.	.	.
CCN(CC)C(=O)c1ccccc1NS(C)(=O)=O	4	37*	1	.	-6	-4	-4	5	-5
